Measured values published in ChEMBL document CHEMBL3045565, “Microwave synthesis, characterization and bio-efficacy evaluation of novel chalcone based 6-carbethoxy-2-cyclohexen-1-one and 2H-indazol-3-ol derivatives” (Eur J Med Chem, 2013).
Converted amounts (≈) assume the structure as drawn.

Test system: Xanthomonas oryzae
Test: Antibacterial activity against Xanthomonas oryzae ITCC B-47 assessed as as growth inhibition at 100 ug/disk after 24 hr by disk diffusion method
Format: functional
Conditions: ITCC B-47, 24 h, read-out: DIZ

| SMILES | zone of inhibition at 100 µg/disc |
| --- | --- |
| O=[N+]([O-])c1ccc(C2=Cc3n[nH]c(O)c3C(c3ccc4c(c3)OCO4)C2)cc1 (configuration not stated) | 0 mm |
| COc1ccc(C2CC(c3ccc(Cl)c(Cl)c3)=Cc3n[nH]c(O)c32)cc1 (configuration not stated) | 0 mm |
| CCOC(=O)C1C(=O)C=C(c2ccccc2)CC1c1cc(OC)c(OC)c(OC)c1 (configuration not stated) | 0 mm |

Test system: Dickeya chrysanthemi
Test: Antibacterial activity against Erwinia chrysanthemi ITCC B-40 assessed as as growth inhibition at 100 ug/disk after 24 hr by disk diffusion method
Format: functional
Conditions: ITCC B-40, 24 h, read-out: DIZ
Procedure, shortened: (§1)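 Disk diffusion on nutrient agar. Strains kept on NA slants at 37 °C and subcultured in nutrient broth before testing. A log-phase culture was spread on solidified medium, and sterile disks were loaded with compound from DMSO stock. DMSO served as control, with commercial antibiotics for reference. Plates ran 24 h at 37 °C, and inhibition zones (mm) were read in quadruplicate.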

| SMILES | zone of inhibition at 100 µg/disc |
| --- | --- |
| O=[N+]([O-])c1ccc(C2=Cc3n[nH]c(O)c3C(c3ccc4c(c3)OCO4)C2)cc1 (configuration not stated) | 0 mm |
| COc1ccc(C2CC(c3ccc(Cl)c(Cl)c3)=Cc3n[nH]c(O)c32)cc1 (configuration not stated) | 0 mm |
| CCOC(=O)C1C(=O)C=C(c2ccccc2)CC1c1cc(OC)c(OC)c(OC)c1 (configuration not stated) | 0 mm |

Test system: Rhizoctonia solani
Test: Antifungal activity against Rhizoctonia solani ITCC 5563 by food poisoning method
Format: functional
Conditions: not given
Procedure, shortened: (§2)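 Poisoned food technique on PDA at several concentrations. A 5 mm mycelial plug from the growing edge of a 2-week-old colony was placed inoculum-side down at the plate centre. Plates incubated at 27 °C until control growth was nearly complete. Colony diameter measured, percent inhibition calculated against control, LC50 derived. Four replicates per treatment.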

| SMILES | LC50 |
| --- | --- |
| O=[N+]([O-])c1ccc(C2=Cc3n[nH]c(O)c3C(c3ccc4c(c3)OCO4)C2)cc1 (configuration not stated) | 931 µg/mL (≈ 2470 µM) |
| COc1ccc(C2CC(c3ccc(Cl)c(Cl)c3)=Cc3n[nH]c(O)c32)cc1 (configuration not stated) | 776 µg/mL (≈ 2000 µM) |
| CCOC(=O)C1C(=O)C=C(c2ccccc2)CC1c1cc(OC)c(OC)c(OC)c1 (configuration not stated) | 139 µg/mL (≈ 339 µM) |

Test system: Athelia rolfsii
Test: Antifungal activity against Athelia rolfsii ITCC 6181 by food poisoning method
Format: functional
Conditions: Agroathelia rolfsii
Procedure, shortened: as §2

| SMILES | LC50 |
| --- | --- |
| O=[N+]([O-])c1ccc(C2=Cc3n[nH]c(O)c3C(c3ccc4c(c3)OCO4)C2)cc1 (configuration not stated) | 963 µg/mL (≈ 2550 µM) |
| COc1ccc(C2CC(c3ccc(Cl)c(Cl)c3)=Cc3n[nH]c(O)c32)cc1 (configuration not stated) | 1030 µg/mL (≈ 2660 µM) |
| CCOC(=O)C1C(=O)C=C(c2ccccc2)CC1c1cc(OC)c(OC)c(OC)c1 (configuration not stated) | 365 µg/mL (≈ 889 µM) |

Test system: Radical scavenging activity
Test: Antioxidant activity assessed as DPPH free radical scavenging activity at 400 ug/mL after 20 min by UV-Vis spectrophotometric analysis
Format: functional
Conditions: not given
Procedure, shortened: (§3)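 DPPH radical scavenging: samples were held at room temperature for 20 min in the dark, and absorbance was read at 517 nm. The control contained DMSO without compound, and methanol was used for baseline correction. Scavenging percentage was calculated from the absorbances.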

| SMILES | Activity |
| --- | --- |
| O=[N+]([O-])c1ccc(C2=Cc3n[nH]c(O)c3C(c3ccc4c(c3)OCO4)C2)cc1 (configuration not stated) | 87.3% |
| COc1ccc(C2CC(c3ccc(Cl)c(Cl)c3)=Cc3n[nH]c(O)c32)cc1 (configuration not stated) | 91.3% |

Test system: Radical scavenging activity
Test: Antioxidant activity assessed as DPPH free radical scavenging activity at 500 ug/mL after 20 min by UV-Vis spectrophotometric analysis
Format: functional
Conditions: not given
Procedure, shortened: as §3

| SMILES | Activity |
| --- | --- |
| O=[N+]([O-])c1ccc(C2=Cc3n[nH]c(O)c3C(c3ccc4c(c3)OCO4)C2)cc1 (configuration not stated) | 87.3% |
| COc1ccc(C2CC(c3ccc(Cl)c(Cl)c3)=Cc3n[nH]c(O)c32)cc1 (configuration not stated) | 91.3% |

Test system: Radical scavenging activity
Test: Antioxidant activity assessed as DPPH free radical scavenging activity at 300 ug/mL after 20 min by UV-Vis spectrophotometric analysis
Format: functional
Conditions: not given
Procedure, shortened: as §3

| SMILES | Activity |
| --- | --- |
| O=[N+]([O-])c1ccc(C2=Cc3n[nH]c(O)c3C(c3ccc4c(c3)OCO4)C2)cc1 (configuration not stated) | 87.9% |
| COc1ccc(C2CC(c3ccc(Cl)c(Cl)c3)=Cc3n[nH]c(O)c32)cc1 (configuration not stated) | 90.7% |

Test system: Radical scavenging activity
Test: Antioxidant activity assessed as DPPH free radical scavenging activity at 100 ug/mL after 20 min by UV-Vis spectrophotometric analysis
Format: functional
Conditions: not given
Procedure, shortened: as §3

| SMILES | Activity |
| --- | --- |
| O=[N+]([O-])c1ccc(C2=Cc3n[nH]c(O)c3C(c3ccc4c(c3)OCO4)C2)cc1 (configuration not stated) | 50.7% |
| COc1ccc(C2CC(c3ccc(Cl)c(Cl)c3)=Cc3n[nH]c(O)c32)cc1 (configuration not stated) | 91.1% |

Test system: Radical scavenging activity
Test: Antioxidant activity assessed as DPPH free radical scavenging activity at 200 ug/mL after 20 min by UV-Vis spectrophotometric analysis
Format: functional
Conditions: not given
Procedure, shortened: as §3

| SMILES | Activity |
| --- | --- |
| O=[N+]([O-])c1ccc(C2=Cc3n[nH]c(O)c3C(c3ccc4c(c3)OCO4)C2)cc1 (configuration not stated) | 83.4% |
| COc1ccc(C2CC(c3ccc(Cl)c(Cl)c3)=Cc3n[nH]c(O)c32)cc1 (configuration not stated) | 91.5% |

Test system: Radical scavenging activity
Test: Antioxidant activity assessed as DPPH free radical scavenging activity at 60 ug/mL after 20 min by UV-Vis spectrophotometric analysis
Format: functional
Conditions: not given
Procedure, shortened: as §3

| SMILES | Activity |
| --- | --- |
| O=[N+]([O-])c1ccc(C2=Cc3n[nH]c(O)c3C(c3ccc4c(c3)OCO4)C2)cc1 (configuration not stated) | 38.4% |
| COc1ccc(C2CC(c3ccc(Cl)c(Cl)c3)=Cc3n[nH]c(O)c32)cc1 (configuration not stated) | 86.1% |

Test system: Radical scavenging activity
Test: Antioxidant activity assessed as DPPH free radical scavenging activity at 80 ug/mL after 20 min by UV-Vis spectrophotometric analysis
Format: functional
Conditions: not given
Procedure, shortened: as §3

| SMILES | Activity |
| --- | --- |
| O=[N+]([O-])c1ccc(C2=Cc3n[nH]c(O)c3C(c3ccc4c(c3)OCO4)C2)cc1 (configuration not stated) | 44.5% |
| COc1ccc(C2CC(c3ccc(Cl)c(Cl)c3)=Cc3n[nH]c(O)c32)cc1 (configuration not stated) | 90.4% |

Test system: Radical scavenging activity
Test: Antioxidant activity assessed as DPPH free radical scavenging activity at 40 ug/mL after 20 min by UV-Vis spectrophotometric analysis
Format: functional
Conditions: not given
Procedure, shortened: as §3

| SMILES | Activity |
| --- | --- |
| O=[N+]([O-])c1ccc(C2=Cc3n[nH]c(O)c3C(c3ccc4c(c3)OCO4)C2)cc1 (configuration not stated) | 19.8% |
| COc1ccc(C2CC(c3ccc(Cl)c(Cl)c3)=Cc3n[nH]c(O)c32)cc1 (configuration not stated) | 48.6% |

Test system: Radical scavenging activity
Test: Antioxidant activity assessed as DPPH free radical scavenging activity at 20 ug/mL after 20 min by UV-Vis spectrophotometric analysis
Format: functional
Conditions: not given
Procedure, shortened: as §3

| SMILES | Activity |
| --- | --- |
| O=[N+]([O-])c1ccc(C2=Cc3n[nH]c(O)c3C(c3ccc4c(c3)OCO4)C2)cc1 (configuration not stated) | 5.8% |
| COc1ccc(C2CC(c3ccc(Cl)c(Cl)c3)=Cc3n[nH]c(O)c32)cc1 (configuration not stated) | 31% |

Test system: Radical scavenging activity
Test: Antioxidant activity assessed as DPPH free radical scavenging activity at 10 ug/mL after 20 min by UV-Vis spectrophotometric analysis
Format: functional
Conditions: not given
Procedure, shortened: as §3

| SMILES | Activity |
| --- | --- |
| O=[N+]([O-])c1ccc(C2=Cc3n[nH]c(O)c3C(c3ccc4c(c3)OCO4)C2)cc1 (configuration not stated) | 5.3% |
| COc1ccc(C2CC(c3ccc(Cl)c(Cl)c3)=Cc3n[nH]c(O)c32)cc1 (configuration not stated) | 17.6% |

Test system: Radical scavenging activity
Test: Antioxidant activity assessed as DPPH free radical scavenging activity after 20 min by UV-Vis spectrophotometric analysis
Format: functional
Design: concentration or dose not given beside the values
Conditions: not given
Procedure, shortened: as §3

| SMILES | Activity | IC50 |
| --- | --- | --- |
| O=[N+]([O-])c1ccc(C2=Cc3n[nH]c(O)c3C(c3ccc4c(c3)OCO4)C2)cc1 (configuration not stated) | 19.8% | 95.82 µg/mL (≈ 254 µM) |
| COc1ccc(C2CC(c3ccc(Cl)c(Cl)c3)=Cc3n[nH]c(O)c32)cc1 (configuration not stated) | 48.5% | 40.98 µg/mL (≈ 106 µM) |
| CCOC(=O)C1C(=O)C=C(c2ccccc2)CC1c1cc(OC)c(OC)c(OC)c1 (configuration not stated) | 1.69% | – |

Test system: Pseudomonas aeruginosa
Test: Antibacterial activity against Pseudomonas aeruginosa MTCC 2581 assessed as growth inhibition at 100 ug/disk after 24 hr by disk diffusion method
Format: functional
Conditions: MTCC 2581, 24 h, read-out: DIZ
Procedure, shortened: as §1

| SMILES | zone of inhibition at 100 µg/disc |
| --- | --- |
| O=[N+]([O-])c1ccc(C2=Cc3n[nH]c(O)c3C(c3ccc4c(c3)OCO4)C2)cc1 (configuration not stated) | 0 mm |
| COc1ccc(C2CC(c3ccc(Cl)c(Cl)c3)=Cc3n[nH]c(O)c32)cc1 (configuration not stated) | 0 mm |
| CCOC(=O)C1C(=O)C=C(c2ccccc2)CC1c1cc(OC)c(OC)c(OC)c1 (configuration not stated) | 0 mm |

Test system: Staphylococcus aureus
Test: Antibacterial activity against Staphylococcus aureus MTCC 3160 assessed as growth inhibition at 100 ug/disk after 24 hr by disk diffusion method
Format: functional
Conditions: MTCC 3160, 24 h, read-out: DIZ
Procedure, shortened: as §1

| SMILES | zone of inhibition at 100 µg/disc |
| --- | --- |
| O=[N+]([O-])c1ccc(C2=Cc3n[nH]c(O)c3C(c3ccc4c(c3)OCO4)C2)cc1 (configuration not stated) | 0 mm |
| COc1ccc(C2CC(c3ccc(Cl)c(Cl)c3)=Cc3n[nH]c(O)c32)cc1 (configuration not stated) | 0 mm |
| CCOC(=O)C1C(=O)C=C(c2ccccc2)CC1c1cc(OC)c(OC)c(OC)c1 (configuration not stated) | 0 mm |

Test system: Klebsiella pneumoniae
Test: Antibacterial activity against Klebsiella pneumoniae MTCC 7028 assessed as growth inhibition at 100 ug/disk after 24 hr by disk diffusion method
Format: functional
Conditions: MTCC 7028, 24 h, read-out: DIZ
Procedure, shortened: as §1

| SMILES | zone of inhibition at 100 µg/disc |
| --- | --- |
| O=[N+]([O-])c1ccc(C2=Cc3n[nH]c(O)c3C(c3ccc4c(c3)OCO4)C2)cc1 (configuration not stated) | 0 mm |
| COc1ccc(C2CC(c3ccc(Cl)c(Cl)c3)=Cc3n[nH]c(O)c32)cc1 (configuration not stated) | 0 mm |
| CCOC(=O)C1C(=O)C=C(c2ccccc2)CC1c1cc(OC)c(OC)c(OC)c1 (configuration not stated) | 0 mm |

Test system: Bacillus pumilus
Test: Antibacterial activity against Bacillus pumilus MTCC 2466 assessed as growth inhibition at 100 ug/disk after 24 hr by disk diffusion method
Format: functional
Conditions: MTCC 2466, 24 h, read-out: DIZ
Procedure, shortened: as §1

| SMILES | zone of inhibition at 100 µg/disc |
| --- | --- |
| O=[N+]([O-])c1ccc(C2=Cc3n[nH]c(O)c3C(c3ccc4c(c3)OCO4)C2)cc1 (configuration not stated) | 0 mm |
| COc1ccc(C2CC(c3ccc(Cl)c(Cl)c3)=Cc3n[nH]c(O)c32)cc1 (configuration not stated) | 0 mm |
| CCOC(=O)C1C(=O)C=C(c2ccccc2)CC1c1cc(OC)c(OC)c(OC)c1 (configuration not stated) | 0 mm |

Test system: Bacillus thuringiensis
Test: Antibacterial activity against Bacillus thuringiensis MTCC 6941 assessed as growth inhibition at 100 ug/disk after 24 hr by disk diffusion method
Format: functional
Conditions: MTCC 6941, 24 h, read-out: DIZ
Procedure, shortened: as §1

| SMILES | zone of inhibition at 100 µg/disc |
| --- | --- |
| O=[N+]([O-])c1ccc(C2=Cc3n[nH]c(O)c3C(c3ccc4c(c3)OCO4)C2)cc1 (configuration not stated) | 0 mm |
| COc1ccc(C2CC(c3ccc(Cl)c(Cl)c3)=Cc3n[nH]c(O)c32)cc1 (configuration not stated) | 0 mm |
| CCOC(=O)C1C(=O)C=C(c2ccccc2)CC1c1cc(OC)c(OC)c(OC)c1 (configuration not stated) | 0 mm |
